From publication PMC9884082 (Journal of Medicinal Chemistry, 2023)
Several values for one entry are separate records, joined by “and”; a condition that tells them apart may be missing. Equal entries are not always repeated. Entries after “also recorded” stand apart in the source; their conditions may differ.

Key:
[1] = system: CD133+/CXCR4+ (Dual Hi) HT-29 xenografts; assay: Dual Hi HT-29 xenograft after FUOX enrichment, oral G2C or IP G2.2; assay type: in vivo, NCr nude mice; conditions: for tumor growth compared to vehicle: experiment 2, G2.2 100 mg/kg IP 3 times/week, G2C 100 mg/kg PO 5 times/week, 3 weeks
Procedure, shortened: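 1 × 10⁵ CD133⁺/CXCR4⁺ HT-29 cells were injected subcutaneously into NCr nude mice. Palpable tumors received 50 mg/kg 5-FU plus 5 mg/kg oxaliplatin IP weekly for 3 weeks. Mice were randomized to vehicle or test compound 100 mg/kg PO 5 times/week for 3 weeks, or, in a second experiment, parent 100 mg/kg IP 3 times/week. Xenograft single cells were assessed for 1–3° spheroids. CD133/CXCR4/LGR5 cells were quantified by flow cytometry (30 min staining, 4 °C).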

[2] = system: pooled normal human plasma; assay: Human plasma clotting time; assay type: biochemical; conditions: ∼34 to ∼68 s
Procedure, shortened: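 APTT was run in a fibrometer by one-stage recalcification. Test compound was mixed with citrated pooled normal human plasma and prewarmed APTT reagent (ellagic acid). After 4 min at 37 °C, clotting was started with prewarmed 25 mM CaCl₂ and time to clot recorded. A quadratic trend line fitted to the data gave the concentration doubling clotting time.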

colon xenografts = conditions: cited from earlier work
[3] = system: intestinal crypt-derived organoids; assay: Ex vivo intestinal crypt-derived organoids from treated mice; assay type: in vivo
[4] = Mouse tail bleeding study; assay type: in vivo, wild-type ICR mice; conditions: IV; NSGMs 1–100 mg/kg, enoxaparin 224 μg/kg
HT-29 xenografts = assay: HT-29 xenograft after FUOX enrichment, IP G2C, FUOX or G2C+FUOX; assay type: in vivo, NCr nude mice
Procedure, shortened: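 1 × 10⁶ unsorted HT-29 cells were injected subcutaneously into NCr nude mice. Palpable tumors received 25 mg/kg 5-fluorouracil plus 2 mg/kg oxaliplatin IP weekly for 3 weeks. Mice were randomized to vehicle, test compound 50 mg/kg IP three times/week (8 doses), continued 5-FU/oxaliplatin, or both. Tumor volume was followed to sacrifice (n = 2/group) and compared with vehicle.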

HT-29 monolayer culture = assay: Cell proliferation; assay type: cell-based, human; conditions: MTT, 60-72 h
Procedure, shortened: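 HT-29 cells kept as monolayers in DMEM:F-12 with 10% FBS and 1% penicillin/streptomycin, passaged before 70% confluence. About 2.5 × 10³ cells/well were incubated overnight (37 °C, 5% CO₂), then exposed to test compound for 60–72 h. MTT (5 mg/mL stock in PBS) was added for 2–3 h and crystals dissolved in DMSO. A590 was read and growth expressed as percent of vehicle; ≥3 replicates.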

[5] = system: colon cancer cell line HT-29 spheroids; assay: Spheroid inhibition assay; assay type: cell-based, human
Procedure, shortened: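 HT-29 cells (≤6 passages) were seeded at 100–300 cells/well in low-adhesion plates. Medium was stem cell medium: DMEM:F12 with B27, 20 ng/mL EGF and 10 ng/mL FGF. After brief incubation, vehicle or test compound was added. After 3–7 days, spheroids of 50–150 μm were counted by phase-contrast microscopy as percent of vehicle. IC50 came from normalized sigmoidal regression; ≥3 replicates.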

[6] = HT-29 spheroids, relative to G2.2

In the case of O=c1c(OS(=O)(=O)[O-])c(-c2ccc(OS(=O)(=O)[O-])c(OS(=O)(=O)[O-])c2)oc2cc(OS(=O)(=O)[O-])cc(OCCCOc3cc(OS(=O)(=O)[O-])cc4oc(-c5ccc(OS(=O)(=O)[O-])c(OS(=O)(=O)[O-])c5)c(OS(=O)(=O)[O-])c(=O)c34)c12.[Na+].[Na+].[Na+].[Na+].[Na+].[Na+].[Na+].[Na+] [G2.2, Sodium 4-(5-(3-((2-(3,4-Bis(sulfonatooxy)phenyl)-4-oxo-3,7-bis(sulfonatooxy)-4H-chromen-5-yl)oxy)propoxy)-4-oxo-3,7-bis(sulfonatooxy)-4H-chromen-2-yl)-1,2-phenylene Bis(sulfate)], the “tumor growth compared to vehicle” value [1] is listed as “seemed to reduce tumor growth”, the “concentration required for 2-fold increase in APTT” value [2] is listed as 900 µM and the “expression of BMI-1 (CSC self-renewal marker)” value (colon xenografts) is listed as “significant reduction in the expression of BMI-1”. For the same molecule, the “expression of colon CSC markers” value (colon xenografts) was “inhibited the expression of CD133^+, CXCR4^+, DCAMLK1, and/or LGR5 markers” and the “growth of colon xenografts and toxicity” value (colon xenografts; parenterally administered) was “inhibits the growth of colon xenografts without any toxicity to vital organs or bleeding consequences”.

In the case of CC(C)CCC[C@@H](C)[C@H]1CC[C@H]2[C@@H]3CC=C4C[C@@H](OCCOc5cc(-c6oc7cc(OS(=O)(=O)[O-])cc(OCCCOc8cc(OS(=O)(=O)[O-])cc9oc(-c%10ccc(OS(=O)(=O)[O-])c(OS(=O)(=O)[O-])c%10)c(OS(=O)(=O)[O-])c(=O)c89)c7c(=O)c6OS(=O)(=O)[O-])ccc5OS(=O)(=O)[O-])CC[C@]4(C)[C@H]3CC[C@]12C.[Na+].[Na+].[Na+].[Na+].[Na+].[Na+].[Na+] [G2C, Sodium 4-(5-(3-((2-(3-(2-(((8S,9S,10R,13R,14S,17R)-10,13-Dimethyl-17-((R)-6-methylheptan-2-yl)-2,3,4,7,8,9,10,11,12,13,14,15,16,17-tetradecahydro-1H-cyclopenta[a]phenanthren-3-yl)oxy)ethoxy)-4-(sulfonatooxy)phenyl)-4-oxo-3,7-bis(sulfonatooxy)-4H-chromen-5-yl)oxy)propoxy)-4-oxo-3,7-bis(sulfonatooxy)-4H-chromen-2-yl)-1,2-phenylene Bis(sulfate)], the “ex vivo growth of organoids derived from intestinal crypts” value ([3]; after IP G2C 50 mg/kg alone or with FUOX) is reported as “did not inhibit ex vivo growth of organoids derived from intestinal crypts”, the “intestinal crypt-derived organoid growth” value ([3]; after oral G2C 100 mg/kg 5 times/week for 3 weeks) is reported as “did not reduce intestinal crypt-derived organoid growths” and the “blood loss, tail bleeding” value [4] is reported as “did not exhibit much tail bleeding phenotype”. For the same molecule, the “inhibition of xenografts compared to vehicle” value (HT-29 xenografts; G2C 50 mg/kg IP (Figure 6B)) was 30%, the animal weight (HT-29 xenografts; G2C 50 mg/kg IP alone or with FUOX) was “no significant change in animal weight” and the “expression of DCAMKL1 and BMI-1 in xenograft lysate” value (HT-29 xenografts; Western blots) was “inhibition in the expression of DCAMKL1 (CSC marker) and BMI-1 (self-renewal marker)”. For the same molecule, the “3 and 4° spheroid formation from xenograft-derived cells” value (HT-29 xenografts; ex vivo in CSC media, compared to vehicle) was “significant inhibition of self-renewing CSCs”, the animal weight ([1]; daily oral G2C) was “did not lose weight” and the “bleeding at the site of injection or in organs” value ([1]; daily oral G2C) was “no obvious sign of major bleeding”. For the same molecule, the “3° spheroid formation from xenograft-derived cells” value ([1]; experiment 1, G2C 100 mg/kg PO) was “significantly inhibited”, the “Dual Hi cell-induced tumor growth” value ([1]; experiment 1, G2C 100 mg/kg PO 5 times/week for 3 weeks) was “significantly inhibited Dual Hi cell-induced tumor growth” and the “tumor growth compared to vehicle” value [1] was “seemed to reduce tumor growth; also recorded: higher growth inhibition”. For the same molecule, the “proportion of CD133+/CXCR4+ (Dual Hi) and LGR5 cells in xenografts” value ([1]; flow cytometry, oral G2C) was “significantly lower”, the “blood chemistry compared to vehicle” value ([1]; oral G2C) was “did not produce any significant change in blood chemistry” and the “cytotoxicity under monolayer conditions” value (HT-29 monolayer culture) was “significantly cytotoxic at ∼100 μM”. For the same molecule, the “concentration required for 2-fold increase in APTT” value [2] was ~300 µM.

In the case of CC(C)CCC[C@@H](C)[C@H]1CC[C@H]2[C@@H]3CC=C4C[C@@H](OCCCCCCCCOc5cc(-c6oc7cc(OS(=O)(=O)[O-])cc(OCCCOc8cc(OS(=O)(=O)[O-])cc9oc(-c%10ccc(OS(=O)(=O)[O-])c(OS(=O)(=O)[O-])c%10)c(OS(=O)(=O)[O-])c(=O)c89)c7c(=O)c6OS(=O)(=O)[O-])ccc5OS(=O)(=O)[O-])CC[C@]4(C)[C@H]3CC[C@]12C.[Na+].[Na+].[Na+].[Na+].[Na+].[Na+].[Na+] [G8C, Sodium 4-(5-(3-((2-(3-((8-(((8S,9S,10R,13R,14S,17R)-10,13-Dimethyl-17-((R)-6-methylheptan-2-yl)-2,3,4,7,8,9,10,11,12,13,14,15,16,17-tetradecahydro-1H-cyclopenta[a]phenanthren-3-yl)oxy)octyl)oxy)-4-(sulfonatooxy)phenyl)-4-oxo-3,7-bis(sulfonatooxy)-4H-chromen-5-yl)oxy)propoxy)-4-oxo-3,7-bis(sulfonatooxy)-4H-chromen-2-yl)-1,2-phenylene Bis(sulfate)], the “blood loss, tail bleeding” value [4] is reported as “did not exhibit much tail bleeding phenotype”, the “cytotoxicity under monolayer conditions” value (HT-29 monolayer culture) is reported as “significantly cytotoxic at ∼100 μM” and the “concentration required for 2-fold increase in APTT” value [2] is reported as ~37 µM.

For O=c1cc(-c2ccc(OS(=O)(=O)[O-])cc2)oc2cc(OS(=O)(=O)[O-])cc(OCC3CCC(COc4cc(OS(=O)(=O)[O-])cc5oc(-c6ccc(OS(=O)(=O)[O-])cc6)cc(=O)c45)CC3)c12.[Na+].[Na+].[Na+].[Na+] (stereo not drawn) [MAD1, Sodium 4-Oxo-5-((4-(((4-oxo-7-(sulfonatooxy)-2-(4-(sulfonatooxy)phenyl)-4H-chromen-5-yl)oxy)methyl)cyclohexyl)methoxy)-2-(4-(sulfonatooxy)phenyl)-4H-chromen-7-yl Sulfate], the “fold weaker than G2.2 (spheroid potency)” value [5, 6] was “about 1.6 fold”, the “fold lower potency than MQD1” value ([5]; eight (MQD1) to four (MAD1) sulfate groups) was 11.4 fold and the “cytotoxicity under monolayer conditions” value (HT-29 monolayer culture) was “did not display significant cytotoxicity”.

In the case of O=c1c(OS(=O)(=O)[O-])c(-c2ccc(OS(=O)(=O)[O-])cc2OS(=O)(=O)[O-])oc2cc(OS(=O)(=O)[O-])cc(OCC3CCC(COc4cc(OS(=O)(=O)[O-])cc5oc(-c6ccc(OS(=O)(=O)[O-])cc6OS(=O)(=O)[O-])c(OS(=O)(=O)[O-])c(=O)c45)CC3)c12.[Na+].[Na+].[Na+].[Na+].[Na+].[Na+].[Na+].[Na+] (stereo not drawn) [MMD1, Sodium 4-(5-((4-(((2-(2,4-Bis(sulfonatooxy)phenyl)-4-oxo-3,7-bis(sulfonatooxy)-4H-chromen-5-yl)oxy)methyl)cyclohexyl)methoxy)-4-oxo-3,7-bis(sulfonatooxy)-4H-chromen-2-yl)-1,3-phenylene Bis(sulfate)], the “fold better than G2.2 (spheroid potency, IC50 gain)” value [5, 6] is reported as 1.7 fold and the “cytotoxicity under monolayer conditions” value (HT-29 monolayer culture) is reported as “did not display significant cytotoxicity”.

With O=c1c(OS(=O)(=O)[O-])c(-c2ccc(OS(=O)(=O)[O-])c(OS(=O)(=O)[O-])c2)oc2cc(OS(=O)(=O)[O-])cc(OCC3CCC(COc4cc(OS(=O)(=O)[O-])cc5oc(-c6ccc(OS(=O)(=O)[O-])c(OS(=O)(=O)[O-])c6)c(OS(=O)(=O)[O-])c(=O)c45)CC3)c12.[Na+].[Na+].[Na+].[Na+].[Na+].[Na+].[Na+].[Na+] (stereo not drawn) [MQD1, Sodium 4-(5-((4-(((2-(3,4-Bis(sulfonatooxy)phenyl)-4-oxo-3,7-bis(sulfonatooxy)-4H-chromen-5-yl)oxy)methyl)cyclohexyl)methoxy)-4-oxo-3,7-bis(sulfonatooxy)-4H-chromen-2-yl)-1,2-phenylene Bis(sulfate)] the “fold better than G2.2 (spheroid potency, IC50 gain)” value [5, 6] was 7.3 fold and ~9 fold and the “cytotoxicity under monolayer conditions” value (HT-29 monolayer culture) was “did not display significant cytotoxicity”.

In the case of enoxaparin [reference compound], the “blood loss, tail bleeding” value [4] is reported as “significantly higher blood loss” and the “concentration required for 2-fold increase in APTT” value [2] is reported as 3 µM.
